Source: ChEMBL document CHEMBL4118063, “Design, synthesis and evaluation of aromatic heterocyclic derivatives as potent antifungal agents” (Eur J Med Chem, 2017)
≈ marks a conversion by molar mass, not a printed value.

Key:
[1] = system: Aspergillus fumigatus; assay: Antifungal activity against Aspergillus fumigatus GIM 3.524 by broth microdilution method; assay type: functional
Summary of the method: (§1)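 Serial twofold-style dilution in growth medium per NCCLS broth microdilution guidelines. Compounds dissolved in DMSO before dilution. Fluconazole and itraconazole served as positive controls. MIC was read as the lowest concentration that prevents visible fungal growth.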

[2] = system: Candida tropicalis; assay: Antifungal activity against Candida tropicalis cgmcc 2.3739 by broth microdilution method; assay type: functional; summary of the method: as §1
[3] = system: Cryptococcus neoformans; assay: Antifungal activity against Cryptococcus neoformans cgmcc 2.3161 by broth microdilution method; assay type: functional; summary of the method: as §1
[4] = system: Candida albicans; assay: Antifungal activity against Candida albicans CPCC 400523 by broth microdilution method; assay type: functional; summary of the method: as §1
[5] = system: Candida albicans; assay: Antifungal activity against Candida albicans ATCC SC5314 by broth microdilution method; assay type: functional; summary of the method: as §1
[6] = biological target: T1, Lanosterol 14-alpha demethylase (Candida albicans (strain SC5314 / ATCC MYA-2876) (Yeast), UniProt P10613); assay: Inhibition of CYP51 in Candida albicans ATCC SC5314 assessed as obtusifoliol content at 0.5 ug/ml by GS-MS analysis relative to total sterols (reference value: 0.6%); parameters: scale not given: the % may be the effect or the level left; conditions: at 0.5 µg/mL
T1 sequence (P10613 whole entry): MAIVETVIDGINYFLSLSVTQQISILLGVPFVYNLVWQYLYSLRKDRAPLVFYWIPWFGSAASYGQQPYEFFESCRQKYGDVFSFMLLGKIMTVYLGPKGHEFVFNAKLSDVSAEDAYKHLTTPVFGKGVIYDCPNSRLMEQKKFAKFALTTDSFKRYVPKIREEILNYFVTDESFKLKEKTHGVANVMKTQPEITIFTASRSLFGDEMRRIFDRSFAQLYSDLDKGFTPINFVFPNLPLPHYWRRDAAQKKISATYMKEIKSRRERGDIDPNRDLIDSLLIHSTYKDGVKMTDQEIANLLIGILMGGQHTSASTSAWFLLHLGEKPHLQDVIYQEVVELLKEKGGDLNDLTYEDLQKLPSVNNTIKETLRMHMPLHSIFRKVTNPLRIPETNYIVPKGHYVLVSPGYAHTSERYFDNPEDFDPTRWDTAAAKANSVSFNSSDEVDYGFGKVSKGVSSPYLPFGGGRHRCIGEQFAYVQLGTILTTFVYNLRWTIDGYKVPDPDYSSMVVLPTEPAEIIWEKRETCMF

[7] = biological target: T1, Lanosterol 14-alpha demethylase; assay: Inhibition of CYP51 in Candida albicans ATCC SC5314 assessed as lanosterol content at 8 ug/ml by GS-MS analysis relative to total sterols; parameters: scale not given: the % may be the effect or the level left; conditions: at 8 µg/mL
[8] = biological target: T1, Lanosterol 14-alpha demethylase; assay: Inhibition of CYP51 in Candida albicans ATCC SC5314 assessed as obtusifoliol content at 0.125 ug/ml by GS-MS analysis relative to total sterols (reference value: 0.6%); parameters: scale not given: the % may be the effect or the level left
[9] = biological target: T1, Lanosterol 14-alpha demethylase; assay: Inhibition of CYP51 in Candida albicans ATCC SC5314 assessed as increase in lanosterol content by GS-MS analysis
[10] = biological target: T1, Lanosterol 14-alpha demethylase; assay: Inhibition of CYP51 in Candida albicans ATCC SC5314 assessed as obtusifoliol content at 2 ug/ml by GS-MS analysis relative to total sterols (reference value: 0.6%); parameters: scale not given: the % may be the effect or the level left; conditions: at 2 µg/mL
[11] = system: Candida albicans; assay: Antifungal activity against fluconazole-resistant Candida albicans strain 100 by broth microdilution method; assay type: functional
Summary of the method: (§2)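 Broth serial dilution in 96-well plates per NCCLS guidelines; compounds dissolved in DMSO and serially diluted into growth medium; MIC taken as lowest concentration inhibiting visible fungal growth. Fluconazole-resistant clinical C. albicans isolates 100 and 103; fluconazole and itraconazole as positive controls.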

[12] = biological target: T1, Lanosterol 14-alpha demethylase; assay: Inhibition of CYP51 in Candida albicans ATCC SC5314 assessed as eburicol content at 8 ug/ml by GS-MS analysis relative to total sterols (reference value: 0.4%); parameters: scale not given: the % may be the effect or the level left; conditions: at 8 µg/mL
[13] = biological target: T1, Lanosterol 14-alpha demethylase; assay: Inhibition of CYP51 in Candida albicans ATCC SC5314 assessed as 4,4-dimethyl zymosterol content at 2 ug/ml by GS-MS analysis relative to total sterols; parameters: scale not given: the % may be the effect or the level left
Summary of the method: (§3)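 C. albicans SC5314 cells exposed to drug at 0.03125–8 µg/mL alongside untreated and fluconazole-treated cells; sterols extracted and analysed by GC-MS with cholesterol as internal standard; each sterol expressed as percent of total sterols.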

[14] = biological target: T1, Lanosterol 14-alpha demethylase; assay: Inhibition of CYP51 in Candida albicans ATCC SC5314 assessed as eburicol content at 0.125 ug/ml by GS-MS analysis relative to total sterols (reference value: 0.4%); parameters: scale not given: the % may be the effect or the level left
[15] = biological target: T1, Lanosterol 14-alpha demethylase; assay: Inhibition of CYP51 in Candida albicans ATCC SC5314 assessed as ergosterol content at 0.125 ug/ml by GS-MS analysis relative to total sterols (reference value: 98.7%); parameters: scale not given: the % may be the effect or the level left
[16] = biological target: T1, Lanosterol 14-alpha demethylase; assay: Inhibition of CYP51 in Candida albicans ATCC SC5314 assessed as ergosterol content at 0.03125 ug/ml by GS-MS analysis relative to total sterols (reference value: 98.7%); parameters: scale not given: the % may be the effect or the level left
[17] = system: Candida albicans; assay: Antifungal activity against fluconazole-resistant Candida albicans strain 103 by broth microdilution method; assay type: functional; summary of the method: as §2
[18] = biological target: T1, Lanosterol 14-alpha demethylase; assay: Inhibition of CYP51 in Candida albicans ATCC SC5314 assessed as decrease in ergosterol content by GS-MS analysis
[19] = biological target: T1, Lanosterol 14-alpha demethylase; assay: Inhibition of CYP51 in Candida albicans ATCC SC5314 assessed as lanosterol content at 2 ug/ml by GS-MS analysis relative to total sterols; parameters: scale not given: the % may be the effect or the level left; conditions: at 2 µg/mL
[20] = biological target: T1, Lanosterol 14-alpha demethylase; assay: Inhibition of CYP51 in Candida albicans ATCC SC5314 assessed as ergosterol content at 0.5 ug/ml by GS-MS analysis relative to total sterols (reference value: 98.7%); parameters: scale not given: the % may be the effect or the level left; conditions: at 0.5 µg/mL
[21] = biological target: T1, Lanosterol 14-alpha demethylase; assay: Inhibition of CYP51 in Candida albicans ATCC SC5314 assessed as lanosterol content at 0.5 ug/ml by GS-MS analysis relative to total sterols; parameters: scale not given: the % may be the effect or the level left; conditions: at 0.5 µg/mL
[22] = biological target: T1, Lanosterol 14-alpha demethylase; assay: Inhibition of CYP51 in Candida albicans ATCC SC5314 assessed as ergosterol content at 8 ug/ml by GS-MS analysis relative to total sterols (reference value: 98.7%); parameters: scale not given: the % may be the effect or the level left; conditions: at 8 µg/mL
[23] = biological target: T1, Lanosterol 14-alpha demethylase; assay: Inhibition of CYP51 in Candida albicans ATCC SC5314 assessed as lanosterol content at 0.125 ug/ml by GS-MS analysis relative to total sterols; parameters: scale not given: the % may be the effect or the level left
[24] = biological target: T1, Lanosterol 14-alpha demethylase; assay: Inhibition of CYP51 in Candida albicans ATCC SC5314 assessed as obtusifoliol content at 8 ug/ml by GS-MS analysis relative to total sterols (reference value: 0.6%); parameters: scale not given: the % may be the effect or the level left; conditions: at 8 µg/mL
[25] = biological target: T1, Lanosterol 14-alpha demethylase; assay: Inhibition of CYP51 in Candida albicans ATCC SC5314 assessed as eburicol content at 0.03125 ug/ml by GS-MS analysis relative to total sterols (reference value: 0.4%); parameters: scale not given: the % may be the effect or the level left
[26] = biological target: T1, Lanosterol 14-alpha demethylase; assay: Inhibition of CYP51 in Candida albicans ATCC SC5314 assessed as eburicol content at 0.5 ug/ml by GS-MS analysis relative to total sterols (reference value: 0.4%); parameters: scale not given: the % may be the effect or the level left; conditions: at 0.5 µg/mL
[27] = biological target: T1, Lanosterol 14-alpha demethylase; assay: Inhibition of CYP51 in Candida albicans ATCC SC5314 assessed as obtusifoliol content at 0.03125 ug/ml by GS-MS analysis relative to total sterols (reference value: 0.6%); parameters: scale not given: the % may be the effect or the level left
[28] = biological target: T1, Lanosterol 14-alpha demethylase; assay: Inhibition of CYP51 in Candida albicans ATCC SC5314 assessed as 4,4-dimethyl zymosterol content at 8 ug/ml by GS-MS analysis relative to total sterols; parameters: scale not given: the % may be the effect or the level left; summary of the method: as §3
[29] = biological target: T1, Lanosterol 14-alpha demethylase; assay: Inhibition of CYP51 in Candida albicans ATCC SC5314 assessed as ergosterol content at 2 ug/ml by GS-MS analysis relative to total sterols (reference value: 98.7%); parameters: scale not given: the % may be the effect or the level left; conditions: at 2 µg/mL
[30] = biological target: T1, Lanosterol 14-alpha demethylase; assay: Inhibition of CYP51 in Candida albicans ATCC SC5314 assessed as eburicol content at 2 ug/ml by GS-MS analysis relative to total sterols (reference value: 0.4%); parameters: scale not given: the % may be the effect or the level left; conditions: at 2 µg/mL
[31] = biological target: T1, Lanosterol 14-alpha demethylase; assay: Inhibition of CYP51 in Candida albicans ATCC SC5314 assessed as increase in eburicol content by GS-MS analysis

`CC(C)OC(=O)[C@H](Cn1ccnc1)NC(=O)c1ccc(-c2ccccc2)s1` showed an MIC [1] greater than 16 µg/mL, an MIC [2] of 1 µg/mL (≈ 2.61 µM) and an MIC [3] of 16 µg/mL (≈ 41.7 µM). The MIC [4] was 8 µg/mL (≈ 20.9 µM) and the MIC [5] was 8 µg/mL (≈ 20.9 µM).
With `CC(C)COC(=O)[C@H](Cn1ccnc1)NC(=O)c1ccc(-c2ccccc2)o1` the MIC [1] was greater than 16 µg/mL, the MIC [2] was 4 µg/mL (≈ 10.5 µM) and the MIC [3] was greater than 16 µg/mL. The MIC [4] was greater than 16 µg/mL and the MIC [5] was greater than 16 µg/mL.
`CC(C)OC(=O)[C@H](Cn1ccnc1)NC(=O)c1ccc(-c2ccccc2)o1` showed an MIC [1] greater than 16 µg/mL, an MIC [2] of 8 µg/mL (≈ 21.8 µM) and an MIC [3] greater than 16 µg/mL. For the same compound, the MIC [4] was greater than 16 µg/mL and the MIC [5] was greater than 16 µg/mL.
In the case of `OC(Cn1cncn1)(Cn1cncn1)c1ccc(F)cc1F` [FLUCONAZOLE], the MIC [1] is reported as 16 µg/mL (≈ 52.2 µM), the Activity [6] is reported as 6.9% and the Activity [7] is reported as 34.8%. The MIC [2] was 0.25 µg/mL (≈ 0.816 µM), the Activity [8] was 8.9% and the “inhibition (INH)” value [9] was “Dose-dependent effect”. It also gave an Activity [10] of 16.1%, an MIC [11] greater than 64 µg/mL and an Activity [12] of 37.2%. It also gave an Activity [13] of 15.7%, an Activity [14] of 2% and an Activity [15] of 88.7%. The Activity [16] was 95.6%, the MIC [17] was greater than 64 µg/mL and the “inhibition (INH)” value [18] was “Dose-dependent effect”. The Activity [19] was 23%, the Activity [20] was 81.4% and the Activity [21] was 4.5%. For the same compound, the Activity [22] was 1.7%, the Activity [23] was 0.4% and the Activity [24] was 13.3%. It also gave an MIC [3] of 4 µg/mL (≈ 13.1 µM), an Activity [25] of 0.8% and an MIC [4] of 2 µg/mL (≈ 6.53 µM). The Activity [26] was 7.2%, the MIC [5] was 1 µg/mL (≈ 3.27 µM) and the Activity [27] was 3.6%. It also gave an Activity [28] of 13%, an Activity [29] of 18.2% and an Activity [30] of 27%. The “inhibition (INH)” value [31] was “Dose-dependent effect”.
`CCC(C)n1ncn(-c2ccc(N3CCN(c4ccc(OCC5COC(Cn6cncn6)(c6ccc(Cl)cc6Cl)O5)cc4)CC3)cc2)c1=O` (stereo unspecified) [ITRACONAZOLE] showed an MIC [1] of 1 µg/mL (≈ 1.42 µM), an MIC [2] of 0.0312 µg/mL (≈ 0.0443 µM) and an MIC [3] of 1 µg/mL (≈ 1.42 µM). It also gave an MIC [4] of 0.125 µg/mL (≈ 0.177 µM) and an MIC [5] of 0.0312 µg/mL (≈ 0.0443 µM).
